# Like-named read-outs stand apart in the source and are kept apart here.
# How the values were obtained:
# [1] = In vitro stability of 99mTc-cyclized analogues in PBS; format: physicochemical; details: pH 7.4, 37 °C
# Outline: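 Test peptides were labelled with 99mTc by exchange from 99mTc-glucoheptonate (pH 7.9–8.1, 60 °C, 30 min), purified by radio-RP-HPLC, mixed with gentisic acid and evaporated. They were diluted in PBS or 1 mM cysteine, adjusted to pH 7.4 and incubated at 37 °C. Aliquots at 1, 2, 4 and 24 h were analysed by RP-HPLC for % intact. Replicate measurements used radio-TLC on C18 (10% ammonium acetate; 1:1 TFA-water/acetonitrile).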
# [2] = format: in vitro ADME; details: mouse, serum, pH 7.4
# [3] = Stability of 99mTc-cyclized analogues to cysteine challenge; format: physicochemical; details: pH 7.4, 37 °C
# [4] = design: species or system CF-1 mice; details: mouse
# [5] = mouse, cited from earlier work
substance,measurement,setting,value
"^99mTc-Ac-Cys^1,Tyr^3-octreotate [99mTc-2]",percent intact 99mTc-analogue post purification,[1]; 1 h,98.3 ± 0.5%
same,percent intact 99mTc-analogue post purification,[1]; 2 h,98.0 ± 0.2%
same,percent intact 99mTc-analogue post purification,[1]; 4 h,97.8 ± 0.9%
same,percent intact 99mTc-analogue post purification,[1]; 24 h,94.1 ± 1.4%
same,percent intact 99mTc-analogue post purification,[2]; 1 h,96.7 ± 0.8%
same,percent intact 99mTc-analogue post purification,[2]; 2 h,97.1 ± 0.7%
same,percent intact 99mTc-analogue post purification,[2]; 4 h,97.0 ± 0.2%
same,percent intact 99mTc-analogue post purification,[2]; 24 h,94.7 ± 2.4%
same,percent intact 99mTc-analogue post purification,"[3]; 10 mM Cys, 1 h",99.4 ± 0.3%
same,percent intact 99mTc-analogue post purification,"[3]; 10 mM Cys, 2 h",99.1 ± 0.5%
same,percent intact 99mTc-analogue post purification,"[3]; 10 mM Cys, 4 h",99.3 ± 0.1%
same,percent intact 99mTc-analogue post purification,"[3]; 10 mM Cys, 24 h",93.3 ± 0.7%
same,"In vivo biodistribution, Adrenals","[4]; 150 ug, 1 h",0.63 ± 0.19 %ID/g
same,"In vivo biodistribution, Blood","[4]; 150 ug, 1 h",1.38 ± 0.15 %ID/g
same,"In vivo biodistribution, Kidney","[4]; 150 ug, 1 h",2.97 ± 0.19 %ID/g
same,"In vivo biodistribution, Lg. Int","[4]; 150 ug, 1 h",0.56 ± 0.04 %ID/g
same,"In vivo biodistribution, Liver","[4]; 150 ug, 1 h",1.78 ± 0.59 %ID/g
same,"In vivo biodistribution, Muscle","[4]; 150 ug, 1 h",0.43 ± 0.05 %ID/g
same,"In vivo biodistribution, Pancreas","[4]; 150 ug, 1 h",0.54 ± 0.10 %ID/g
same,"In vivo biodistribution, Sm. lnt","[4]; 150 ug, 1 h",24.29 ± 3.21 %ID/g
same,"In vivo biodistribution, Spleen","[4]; 150 ug, 1 h",0.47 ± 0.07 %ID/g
same,"In vivo biodistribution, Stomach","[4]; 150 ug, 1 h",5.69 ± 0.45 %ID/g
same,"In vivo biodistribution, Adrenals",[4]; 1 h,0.36 ± 0.04 %ID/g
same,"In vivo biodistribution, Blood",[4]; 1 h,0.95 ± 0.12 %ID/g
same,"In vivo biodistribution, Kidney",[4]; 1 h,2.61 ± 0.64 %ID/g
same,"In vivo biodistribution, Lg. Int",[4]; 1 h,0.53 ± 0.08 %ID/g
same,"In vivo biodistribution, Liver",[4]; 1 h,1.60 ± 0.17 %ID/g
same,"In vivo biodistribution, Muscle",[4]; 1 h,0.26 ± 0.02 %ID/g
same,"In vivo biodistribution, Pancreas",[4]; 1 h,0.46 ± 0.15 %ID/g
same,"In vivo biodistribution, Sm. lnt",[4]; 1 h,20.28 ± 3.58 %ID/g
same,"In vivo biodistribution, Spleen",[4]; 1 h,0.38 ± 0.09 %ID/g
same,"In vivo biodistribution, Stomach",[4]; 1 h,2.95 ± 1.42 %ID/g
same,"In vivo biodistribution, Adrenals",[4]; 4 h,0.22 ± 0.07 %ID/g
same,"In vivo biodistribution, Blood",[4]; 4 h,0.34 ± 0.04 %ID/g
same,"In vivo biodistribution, Kidney",[4]; 4 h,1.43 ± 0.34 %ID/g
same,"In vivo biodistribution, Lg. Int",[4]; 4 h,28.18 ± 4.57 %ID/g
same,"In vivo biodistribution, Liver",[4]; 4 h,0.47 ± 0.15 %ID/g
same,"In vivo biodistribution, Muscle",[4]; 4 h,0.08 ± 0.04 %ID/g
same,"In vivo biodistribution, Pancreas",[4]; 4 h,0.15 ± 0.03 %ID/g
same,"In vivo biodistribution, Sm. lnt",[4]; 4 h,1.94 ± 0.50 %ID/g
same,"In vivo biodistribution, Spleen",[4]; 4 h,0.12 ± 0.01 %ID/g
same,"In vivo biodistribution, Stomach",[4]; 4 h,3.88 ± 0.54 %ID/g
same,"In vivo biodistribution, Adrenals",[4]; 24 h,0.03 ± 0.01 %ID/g
same,"In vivo biodistribution, Blood",[4]; 24 h,0.06 ± 0.01 %ID/g
same,"In vivo biodistribution, Kidney",[4]; 24 h,0.48 ± 0.10 %ID/g
same,"In vivo biodistribution, Lg. Int",[4]; 24 h,1.18 ±0.66 %ID/g
same,"In vivo biodistribution, Liver",[4]; 24 h,0.11 ± 0.01 %ID/g
same,"In vivo biodistribution, Muscle",[4]; 24 h,0.01 ± 0.01 %ID/g
same,"In vivo biodistribution, Pancreas",[4]; 24 h,0.02 ± 0.01 %ID/g
same,"In vivo biodistribution, Sm. lnt",[4]; 24 h,0.22 ± 0.04 %ID/g
same,"In vivo biodistribution, Spleen",[4]; 24 h,0.04 ± 0.01 %ID/g
same,"In vivo biodistribution, Stomach",[4]; 24 h,0.61 ± 0.15 %ID/g
^99mTc-Ac-Tyr^3-octreotate [99mTc-1],percent intact 99mTc-analogue post purification,[1]; 1 h,90.2 ± 2.4%
same,percent intact 99mTc-analogue post purification,[1]; 2 h,83.4 ± 5.2%
same,percent intact 99mTc-analogue post purification,[1]; 4 h,76.3 ± 3.4%
same,percent intact 99mTc-analogue post purification,[1]; 24 h,52.0 ± 5.6%
same,percent intact 99mTc-analogue post purification,[2]; 1 h,91.4 ± 1.8%
same,percent intact 99mTc-analogue post purification,[2]; 2 h,81.7 ± 4.1%
same,percent intact 99mTc-analogue post purification,[2]; 4 h,81.4 ± 4.7%
same,percent intact 99mTc-analogue post purification,[2]; 24 h,51.2 ± 4.4%
same,percent intact 99mTc-analogue post purification,"[3]; 1 mM Cys, 1 h",97.1 ± 3.3%
same,percent intact 99mTc-analogue post purification,"[3]; 1 mM Cys, 2 h",95.1 ± 2.7%
same,percent intact 99mTc-analogue post purification,"[3]; 1 mM Cys, 4 h",87.2 ± 1.0%
same,percent intact 99mTc-analogue post purification,"[3]; 1 mM Cys, 24 h",81.7 ± 1.8%
same,percent intact 99mTc-analogue post purification,"[3]; 10 mM Cys, 1 h",60.1 ± 5.1%
same,percent intact 99mTc-analogue post purification,"[3]; 10 mM Cys, 2 h",55.8 ± 6.9%
same,percent intact 99mTc-analogue post purification,"[3]; 10 mM Cys, 4 h",38.9 ± 3.7%
same,percent intact 99mTc-analogue post purification,"[3]; 10 mM Cys, 24 h",22.9 ± 4.5%
same,"In vivo biodistribution, Adrenals","[4]; 150 ug, 1 h",2.18 ± 0.69 %ID/g
same,"In vivo biodistribution, Blood","[4]; 150 ug, 1 h",4.31 ± 0.44 %ID/g
same,"In vivo biodistribution, Kidney","[4]; 150 ug, 1 h",8.00 ± 1.74 %ID/g
same,"In vivo biodistribution, Lg. Int","[4]; 150 ug, 1 h",1.70 ± 0.18 %ID/g
same,"In vivo biodistribution, Liver","[4]; 150 ug, 1 h",6.47 ± 1.64 %ID/g
same,"In vivo biodistribution, Muscle","[4]; 150 ug, 1 h",0.68 ± 0.06 %ID/g
same,"In vivo biodistribution, Pancreas","[4]; 150 ug, 1 h",2.08 ± 0.31 %ID/g
same,"In vivo biodistribution, Sm. lnt","[4]; 150 ug, 1 h",10.91 ± 2.12 %ID/g
same,"In vivo biodistribution, Spleen","[4]; 150 ug, 1 h",1.74 ± 0.24 %ID/g
same,"In vivo biodistribution, Stomach","[4]; 150 ug, 1 h",14.18 ± 4.97 %ID/g
same,"In vivo biodistribution, Adrenals",[4]; 1 h,1.53 ± 0.30 %ID/g
same,"In vivo biodistribution, Blood",[4]; 1 h,3.81 ± 0.10 %ID/g
same,"In vivo biodistribution, Kidney",[4]; 1 h,12.05 ± 2.14 %ID/g
same,"In vivo biodistribution, Lg. Int",[4]; 1 h,2.55 ± 0.21 %ID/g
same,"In vivo biodistribution, Liver",[4]; 1 h,4.17 ± 0.34 %ID/g
same,"In vivo biodistribution, Muscle",[4]; 1 h,0.53 ± 0.06 %ID/g
same,"In vivo biodistribution, Pancreas",[4]; 1 h,1.49 ± 0.06 %ID/g
same,"In vivo biodistribution, Sm. lnt",[4]; 1 h,15.48 ± 3.35 %ID/g
same,"In vivo biodistribution, Spleen",[4]; 1 h,1.30 ± 0.17 %ID/g
same,"In vivo biodistribution, Stomach",[4]; 1 h,11.69 ± 10.10 %ID/g
same,"In vivo biodistribution, Adrenals",[4]; 4 h,0.86 ± 0.43 %ID/g
same,"In vivo biodistribution, Blood",[4]; 4 h,1.50 ± 0.29 %ID/g
same,"In vivo biodistribution, Kidney",[4]; 4 h,6.54 ± 0.23 %ID/g
same,"In vivo biodistribution, Lg. Int",[4]; 4 h,22.09 ± 4.99 %ID/g
same,"In vivo biodistribution, Liver",[4]; 4 h,1.58 ± 0.06 %ID/g
same,"In vivo biodistribution, Muscle",[4]; 4 h,0.25 ± 0.06 %ID/g
same,"In vivo biodistribution, Pancreas",[4]; 4 h,0.55 ± 0.04 %ID/g
same,"In vivo biodistribution, Sm. lnt",[4]; 4 h,2.02 ± 0.67 %ID/g
same,"In vivo biodistribution, Spleen",[4]; 4 h,0.55 ± 0.13 %ID/g
same,"In vivo biodistribution, Stomach",[4]; 4 h,7.54 ± 4.16 %ID/g
same,"In vivo biodistribution, Adrenals",[4]; 24 h,0.12 ± 0.03 %ID/g
same,"In vivo biodistribution, Blood",[4]; 24 h,0.15 ± 0.02 %ID/g
same,"In vivo biodistribution, Kidney",[4]; 24 h,2.04 ± 0.37 %ID/g
same,"In vivo biodistribution, Lg. Int",[4]; 24 h,3.08 ± 1.60 %ID/g
same,"In vivo biodistribution, Liver",[4]; 24 h,0.39 ± 0.03 %ID/g
same,"In vivo biodistribution, Muscle",[4]; 24 h,0.05 ± 0.02 %ID/g
same,"In vivo biodistribution, Pancreas",[4]; 24 h,0.07 ± 0.01 %ID/g
same,"In vivo biodistribution, Sm. lnt",[4]; 24 h,0.68 ± 0.20 %ID/g
same,"In vivo biodistribution, Spleen",[4]; 24 h,0.08 ± 0.01 %ID/g
same,"In vivo biodistribution, Stomach",[4]; 24 h,1.26 ± 0.49 %ID/g
same,uptake in the various tissues and organs relative to TATE and 99mTc-2,[4]; in vivo,two to four times higher
^99mTc-Tyr^3-octreotate [99mTc-TATE],percent intact 99mTc-analogue post purification,[1]; 1 h,86.2 ± 5.4%
same,percent intact 99mTc-analogue post purification,[1]; 2 h,73.7 ± 4.3%
same,percent intact 99mTc-analogue post purification,[1]; 4 h,60.4 ± 1.8%
same,percent intact 99mTc-analogue post purification,[1]; 24 h,37.9 ± 7.7%
same,percent intact 99mTc-analogue post purification,[2]; 1 h,97.4 ± 1.9%
same,percent intact 99mTc-analogue post purification,[2]; 2 h,97.1 ± 1.5%
same,percent intact 99mTc-analogue post purification,[2]; 4 h,95.2 ± 1.7%
same,percent intact 99mTc-analogue post purification,[2]; 24 h,57.6 ± 7.5%
same,percent intact 99mTc-analogue post purification,"[3]; 1 mM Cys, 1 h",95.8 ± 2.4%
same,percent intact 99mTc-analogue post purification,"[3]; 1 mM Cys, 2 h",85.3 ± 4.0%
same,percent intact 99mTc-analogue post purification,"[3]; 1 mM Cys, 4 h",77.8 ± 3.3%
same,percent intact 99mTc-analogue post purification,"[3]; 1 mM Cys, 24 h",45.0 ± 5.8%
same,percent intact 99mTc-analogue post purification,"[3]; 10 mM Cys, 1 h",63.9 ± 4.1%
same,percent intact 99mTc-analogue post purification,"[3]; 10 mM Cys, 2 h",53.3 ± 3.5%
same,percent intact 99mTc-analogue post purification,"[3]; 10 mM Cys, 4 h",42.5 ± 5.6%
same,percent intact 99mTc-analogue post purification,"[3]; 10 mM Cys, 24 h",15.0 ± 8.3%
same,"In vivo biodistribution, Adrenals",[5]; 4 h,0.14 ± 0.06 %ID/g
same,"In vivo biodistribution, Blood",[5]; 4 h,0.44 ± 0.05 %ID/g
same,"In vivo biodistribution, Kidney",[5]; 4 h,1.37 ± 0.29 %ID/g
same,"In vivo biodistribution, Lg. Int",[5]; 4 h,60.20 ± 6.39 %ID/g
same,"In vivo biodistribution, Liver",[5]; 4 h,0.66 ± 0.03 %ID/g
same,"In vivo biodistribution, Muscle",[5]; 4 h,0.05 ± 0.01 %ID/g
same,"In vivo biodistribution, Pancreas",[5]; 4 h,0.19 ± 0.06 %ID/g
same,"In vivo biodistribution, Sm. lnt",[5]; 4 h,2.08 ± 1.08 %ID/g
same,"In vivo biodistribution, Spleen",[5]; 4 h,0.20 ± 0.02 %ID/g
same,"In vivo biodistribution, Stomach",[5]; 4 h,4.82 ± 0.95 %ID/g
same,"In vivo biodistribution, Adrenals",[5]; 24 h,0.01 ± 0.01 %ID/g
same,"In vivo biodistribution, Blood",[5]; 24 h,0.05 ± 0.01 %ID/g
same,"In vivo biodistribution, Kidney",[5]; 24 h,0.60 ± 0.05 %ID/g
same,"In vivo biodistribution, Lg. Int",[5]; 24 h,0.59 ± 0.24 %ID/g
same,"In vivo biodistribution, Liver",[5]; 24 h,0.22 ± 0.03 %ID/g
same,"In vivo biodistribution, Muscle",[5]; 24 h,0.01 ± 0.01 %ID/g
same,"In vivo biodistribution, Pancreas",[5]; 24 h,0.03 ± 0.01 %ID/g
same,"In vivo biodistribution, Sm. lnt",[5]; 24 h,0.19 ± 0.01 %ID/g
same,"In vivo biodistribution, Spleen",[5]; 24 h,0.05 ± 0.01 %ID/g
same,"In vivo biodistribution, Stomach",[5]; 24 h,0.69 ± 0.23 %ID/g

# Source: paper PMC3086726 (Nuclear medicine and biology, 2010)
